Key:
Assay type in all cases: functional
SF-539 = assay: Cytotoxicity against human SF539 cells assessed as cell growth at 10 uM after 48 hrs by SRB assay; settings: SF-539, 48 h, read-out: Activity
Method in brief: (§1)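 NCI-60 single-dose screen. Cell lines grown in RPMI 1640 with 5% FBS and 2 mM L-glutamine, plated at 5000–40,000 cells/well according to doubling time, then preincubated 24 h at 37 °C in 5% CO2. Compounds dissolved in DMSO, tested at 10^-5 M for 48 h. Adherent cells fixed with cold TCA (10% final) and stained with 0.4% SRB in 1% acetic acid. Growth expressed as percent of untreated control.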

SF-268 = assay: Cytotoxicity against human SF268 cells assessed as cell growth at 10 uM after 48 hrs by SRB assay; settings: SF-268, 48 h, read-out: Activity; method in brief: as §1
SW-620 = assay: Cytotoxicity against human SW620 cells assessed as cell growth at 10 uM after 48 hrs by SRB assay; settings: SW-620, 48 h, read-out: Activity
Method in brief: (§2)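 NCI-60 single-dose screen at 10^-5 M. Adherent lines are grown in RPMI 1640 with 5% FBS and 2 mM L-glutamine, seeded at 5000–40,000 cells/well by doubling time, and preincubated 24 h at 37 °C in 5% CO2. Drug is added from DMSO stock diluted in medium, then 48 h. Cells are fixed in cold TCA (final 10%) for 60 min and stained with 0.4% SRB in 1% acetic acid. Growth is expressed as % of untreated control using time-zero plates.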

HT-29 = assay: Cytotoxicity against human HT-29 cells assessed as cell growth at 10 uM after 48 hrs by SRB assay; settings: HT-29, 48 h, read-out: Activity; method in brief: as §1
HCT-15 = assay: Cytotoxicity against human HCT15 cells assessed as cell growth at 10 uM after 48 hrs by SRB assay; settings: HCT-15, 48 h, read-out: Activity; method in brief: as §1
HCT-116 = assay: Cytotoxicity against human HCT116 cells assessed as cell growth at 10 uM after 48 hrs by SRB assay; settings: HCT-116, 48 h, read-out: Activity; method in brief: as §1
HCC 2998 = assay: Cytotoxicity against human HCC2998 cells assessed as cell growth at 10 uM after 48 hrs by SRB assay; settings: HCC 2998, 48 h, read-out: Activity; method in brief: as §1
NCI-H460 = assay: Cytotoxicity against human NCI-H460 cells assessed as cell growth at 10 uM after 48 hrs by SRB assay; settings: NCI-H460, 48 h, read-out: Activity; method in brief: as §1
NCI-H23 = assay: Cytotoxicity against human NCI-H23 cells assessed as cell growth at 10 uM after 48 hrs by SRB assay; settings: NCI-H23, 48 h, read-out: Activity; method in brief: as §1
HOP-62 = assay: Cytotoxicity against human HOP62 cells assessed as cell growth at 10 uM after 48 hrs by SRB assay; settings: HOP-62, 48 h, read-out: Activity; method in brief: as §1
SR = assay: Cytotoxicity against human SR cells assessed as cell growth at 10 uM after 48 hrs by SRB assay; settings: read-out: Activity
Method in brief: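 Leukemia line, NCI-60 single-dose screen at 10^-5 M. Cells are grown in RPMI 1640 with 5% FBS and 2 mM L-glutamine, plated by doubling time, and preincubated 24 h at 37 °C with 5% CO2. After 48 h drug exposure, settled cells are fixed with 80% TCA (final 16%) and stained with SRB. Percent growth is calculated against untreated control and time-zero plates.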

RPMI-8226 = assay: Cytotoxicity against human RPMI8226 cells assessed as cell growth at 10 uM after 48 hrs by SRB assay; settings: RPMI-8226, 48 h, read-out: Activity; method in brief: as §1
MOLT-4 = assay: Cytotoxicity against human MOLT4 cells assessed as cell growth at 10 uM after 48 hrs by SRB assay; settings: MOLT-4, 48 h, read-out: Activity; method in brief: as §1
CCRF-CEM = assay: Cytotoxicity against human CCRF-CEM cells assessed as cell growth at 10 uM after 48 hrs by SRB assay; settings: read-out: Activity; method in brief: as §1
MDA-MB-468 = assay: Cytotoxicity against human MDA-MB-468 cells assessed as cell growth at 10 uM after 48 hrs by SRB assay; settings: MDA-MB-468, 48 h, read-out: Activity; method in brief: as §1
BT-549 = assay: Cytotoxicity against human BT549 cells assessed as cell growth at 10 uM after 48 hrs by SRB assay; settings: BT-549, 48 h, read-out: Activity; method in brief: as §1
MDA-MB-231 = assay: Cytotoxicity against human MDA-MB-231 cells assessed as cell growth at 10 uM after 48 hrs by SRB assay; settings: MDA-MB-231, 48 h, read-out: Activity; method in brief: as §1
MCF7 = assay: Cytotoxicity against human MCF7 cells assessed as cell growth at 10 uM after 48 hrs by SRB assay; settings: MCF7, 48 h, read-out: Activity; method in brief: as §1
[1] = Cytotoxicity against human UO31 cells assessed as cell growth at 10 uM after 48 hrs by SRB assay; settings: UO-31, 48 h, read-out: Activity; method in brief: as §2
TK-10 = assay: Cytotoxicity against human TK10 cells assessed as cell growth at 10 uM after 48 hrs by SRB assay; settings: TK-10, 48 h, read-out: Activity; method in brief: as §2
786-0 = assay: Cytotoxicity against human 786-0 cells assessed as cell growth at 10 uM after 48 hrs by SRB assay; settings: 786-0, 48 h, read-out: Activity; method in brief: as §1
SK-OV-3 = assay: Cytotoxicity against human SKOV3 cells assessed as cell growth at 10 uM after 48 hrs by SRB assay; settings: SK-OV-3, 48 h, read-out: Activity; method in brief: as §1
[2] = Cytotoxicity against human OVCAR4 cells assessed as cell growth at 10 uM after 48 hrs by SRB assay; settings: OVCAR-4, 48 h, read-out: Activity; method in brief: as §1
IGROV-1 = assay: Cytotoxicity against human IGROV1 cells assessed as cell growth at 10 uM after 48 hrs by SRB assay; settings: IGROV-1, 48 h, read-out: Activity; method in brief: as §1
SK-MEL-5 = assay: Cytotoxicity against human SK-MEL-5 cells assessed as cell growth at 10 uM after 48 hrs by SRB assay; settings: SK-MEL-5, 48 h, read-out: Activity; method in brief: as §1
M14 = assay: Cytotoxicity against human M14 cells assessed as cell growth at 10 uM after 48 hrs by SRB assay; settings: M14, 48 h, read-out: Activity; method in brief: as §1
U-251 = assay: Cytotoxicity against human U251 cells assessed as cell growth at 10 uM after 48 hrs by SRB assay; settings: U-251, 48 h, read-out: Activity; method in brief: as §2
SNB-75 = assay: Cytotoxicity against human SNB75 cells assessed as cell growth at 10 uM after 48 hrs by SRB assay; settings: SNB-75, 48 h, read-out: Activity; method in brief: as §1

SMILES | growth at 10 µM (SF-539) [%] | growth at 10 µM (SF-268) [%] | growth at 10 µM (SW-620) [%] | growth at 10 µM (HT-29) [%] | growth at 10 µM (HCT-15) [%] | growth at 10 µM (HCT-116) [%] | growth at 10 µM (HCC 2998) [%] | growth at 10 µM (NCI-H460) [%] | growth at 10 µM (NCI-H23) [%] | growth at 10 µM (HOP-62) [%] | growth at 10 µM (SR) [%] | growth at 10 µM (RPMI-8226) [%] | growth at 10 µM (MOLT-4) [%] | growth at 10 µM (CCRF-CEM) [%] | growth at 10 µM (MDA-MB-468) [%] | growth at 10 µM (BT-549) [%] | growth at 10 µM (MDA-MB-231) [%] | growth at 10 µM (MCF7) [%] | growth at 10 µM [1] [%] | growth at 10 µM (TK-10) [%] | further results
CC1=NN(c2cn3c(-c4ccccc4)csc3n2)C(=O)C1 | 89.7 | 99.3 | 104 | 106 | 96.7 | 96.5 | 97.3 | 107 | 91.6 | 95.3 | 84.5 | 94.2 | 84.4 | 95.9 | 114 | 89.7 | 89.9 | 89.6 | 59 | 125 | growth at 10 µM (786-0): 96.6%; growth at 10 µM (SK-OV-3): 88.9%; growth at 10 µM [2]: 98%; growth at 10 µM (IGROV-1): 88%; growth at 10 µM (SK-MEL-5): 102%; growth at 10 µM (M14): 100%; growth at 10 µM (U-251): 90.7%; growth at 10 µM (SNB-75): 59.4%
O=C1CN2C(c3ccc(Cl)cc3)=CSC2=N1 | 94.8 | 100 | 101 | 88.4 | 93.3 | 97.1 | 101 | 106 | 104 | 107 | 77.8 | 89.2 | 79.1 | 91.5 | 106 | 89 | 102 | 90.9 | 92.7 | 79.9 | growth at 10 µM (786-0): 94%; growth at 10 µM (SK-OV-3): 98.2%; growth at 10 µM [2]: 90.3%; growth at 10 µM (IGROV-1): 95.2%; growth at 10 µM (SK-MEL-5): 105%; growth at 10 µM (M14): 97%; growth at 10 µM (U-251): 94.3%; growth at 10 µM (SNB-75): 75.8%
O=C1CC(=O)N(c2cn3c(-c4ccccc4)csc3n2)N1 | 88.2 | 99.5 | 107 | 104 | 91.2 | 95.5 | 103 | 104 | 91.5 | 85.9 | 83 | 93 | 101 | 98.7 | 102 | 97.6 | 85.7 | 85.8 | 59.6 | 131 | growth at 10 µM (786-0): 104%; growth at 10 µM (SK-OV-3): 86.8%; growth at 10 µM [2]: 81.2%; growth at 10 µM (IGROV-1): 91.5%; growth at 10 µM (SK-MEL-5): 89.6%; growth at 10 µM (M14): 101%; growth at 10 µM (U-251): 84.2%; growth at 10 µM (SNB-75): 63.1%
CC1=NN(c2cn3c(-c4ccc(Cl)cc4)csc3n2)C(=O)C1 | 94.7 | 96.3 | 99.3 | 85.7 | 88.7 | 97.1 | 100 | 103 | 92 | 97.5 | 73.3 | 75.9 | 65.8 | 84.4 | 97.9 | 101 | 96.5 | 93.5 | 80.9 | 98.8 | growth at 10 µM (786-0): 94.1%; growth at 10 µM (SK-OV-3): 100%; growth at 10 µM [2]: 77.2%; growth at 10 µM (IGROV-1): 99.3%; growth at 10 µM (SK-MEL-5): 92.4%; growth at 10 µM (M14): 96.2%; growth at 10 µM (U-251): 91.7%; growth at 10 µM (SNB-75): 65.3%
O=C1CC(=O)N(c2cn3c(-c4ccc(Cl)cc4)csc3n2)N1 | 101 | 105 | 104 | 91.3 | 92.9 | 93.2 | 102 | 104 | 97.8 | 104 | 74 | 85 | 79 | 89.5 | 104 | 95.3 | 107 | 89 | 111 | 95 | growth at 10 µM (786-0): 96.4%; growth at 10 µM (SK-OV-3): 103%; growth at 10 µM [2]: 87.4%; growth at 10 µM (IGROV-1): 117%; growth at 10 µM (SK-MEL-5): 99.7%; growth at 10 µM (M14): 100%; growth at 10 µM (U-251): 91.9%; growth at 10 µM (SNB-75): 74.2%

— ChEMBL document CHEMBL3120060, “Synthesis, in vitro anticancer evaluation and in silico studies of novel imidazo[2,1-b]thiazole derivatives bearing pyrazole moieties” (2014)
